The test system of series [1] is MCF7. Description: Induction of apoptosis in human MCF7 cells assessed as chromatin condensation at 0.125 to 1 uM after 36 hrs by Hoechst 33342 staining based fluorescence microscopic method. The format is functional, cell-based.
For the next series, the system named is Mus musculus. Description: Nephrotoxicity in Balb/c nude mouse xenografted with human MCF7 cells assessed as morphological changes in kidney at 20 mg/kg/day, iv for 4 weeks by hematoxylin and eosin staining based microscopic method. The note with it: in vivo, 672 h. Format: toxicity, organism-based. An outline of the steps:
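Male BALB/c nude mice aged six weeks received 1 × 10^6 MCF-7 cells subcutaneously in the right flank. After 7 d they were randomized and dosed 20 mg/kg iv once daily in 10% DMF/2% poloxamer/88% saline; saline control. Heart, liver, spleen, lung and kidney were fixed in 4% paraformaldehyde, paraffin-embedded, sectioned at 5 μm, H&E stained and examined microscopically.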
On the technique in general: A xenograft is tissue or cells of one species grown in another, often human tumour cells in immunodeficient mice.

For a further series, the system named is Bel-7402. Description: Cell cycle arrest in human Bel7402 cells assessed as accumulation at S phase at 2 uM after 48 hrs by propidium iodide staining based flow cytometry (reference value: 8.78%). The format is functional. On the technique in general: Flow cytometry measures light scatter and fluorescence of single cells or particles in a stream.
Series [2] has as its system MCF7. Description: Induction of apoptosis in human MCF7 cells assessed as early apoptotic cells at 0.25 uM after 24 hrs by Annexin-V FITC/propidium iodide staining based flow cytometry (reference value: 2.65%). Format: functional.
Series [3] has as its system MCF7. Description: Induction of apoptosis in human MCF7 cells assessed as early apoptotic cells at 0.5 uM after 24 hrs by Annexin-V FITC/propidium iodide staining based flow cytometry (reference value: 2.65%). Format: functional.
Series [4] concerns MCF7. Description: Cell cycle arrest in human MCF7 cells assessed as accumulation at G2/M phase at 0.5 uM after 48 hrs by propidium iodide staining based flow cytometry (reference value: 13.05%). Format: functional. An outline of the steps: (§1)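 MCF-7 cells, 5 × 10^4 per well, seeded overnight, then exposed to 0.125–1 μM compound, or DMSO, for 48 h. Ethanol-fixed (70%, −20 °C, 12 h) and stained with PI/RNase at 37 °C for 30 min. Phase distribution determined by flow cytometry.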

Series [5] has as its system MCF7. Description: Induction of apoptosis in human MCF7 cells assessed as live cells at 0.5 uM after 24 hrs by Annexin-V FITC/propidium iodide staining based flow cytometry (reference value: 97%). Format: functional.
Series [6] concerns MCF7. Description: Cell cycle arrest in human MCF7 cells assessed as accumulation at G1 phase at 0.5 uM after 48 hrs by propidium iodide staining based flow cytometry (reference value: 49.77%). The format is functional. Summed up: as §1
A short description of series [7]: Antiproliferative activity against human BEL7404/CP20 cells after 48 hrs by MTT assay. The note with it: BEL7404/CP20, 48 h. Format: functional, cell-based. Summed up:
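Colorimetric MTT assay. KB-3-1, NCI-H460 and Bel-7404 cells were seeded at 4000 cells/well; resistant KB/CP4, NCI-H460/MX20 and Bel-7404/CP20 were seeded at 7000 cells/well. Cells were pre-incubated 24 h at 37 °C, 5% CO2, then exposed to a compound concentration series for 48 h with DMSO ≤0.25%. Absorbance read at 570 nm. Quadruplicate wells, three repeats; means ± SD.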

The test system of series [8] is MCF7. Description: Cell cycle arrest in human MCF7 cells assessed as accumulation at S phase at 0.125 uM after 48 hrs by propidium iodide staining based flow cytometry (reference value: 37.18%). The format is functional. Summed up:
as §1

Series [9] has as its system MCF7. Description: Induction of apoptosis in human MCF7 cells assessed as live cells at 0.125 uM after 24 hrs by Annexin-V FITC/propidium iodide staining based flow cytometry (reference value: 97%). The format is functional.
Series [10] deals with MCF7. Description: Induction of apoptosis in human MCF7 cells assessed as late apoptotic cells at 0.25 uM after 24 hrs by Annexin-V FITC/propidium iodide staining based flow cytometry (reference value: 0.255%). Format: functional.
The test system of series [11] is MCF7. Description: Downregulation of cdc2 protein expression in human MCF7 cells after 48 hrs by Western blot method. The format is functional, cell-based. An outline of the steps: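 MCF-7 cells exposed to 0–1 μM compound for 48 h, then lysed on ice. Lysate (20 μg protein) run on 8–12% SDS-PAGE and transferred to PVDF. Probed overnight at 4 °C with primary antibodies, then fluorescent secondaries. Band densities normalized to β-actin. Mean ± SD of three independent experiments.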
(Immunoblotting shows a protein as a band on a membrane.)

Series [12] has as its system MCF7. Description: Cell cycle arrest in human MCF7 cells assessed as accumulation at S phase at 0.5 uM after 48 hrs by propidium iodide staining based flow cytometry (reference value: 37.18%). Format: functional. An outline of the steps: as §1
Series [13] concerns MCF7. Description: Cell cycle arrest in human MCF7 cells assessed as accumulation at G1 phase at 0.125 uM after 48 hrs by propidium iodide staining based flow cytometry (reference value: 49.77%). Format: functional. Summed up: as §1
Series [14] relates to MCF7. Description: Cell cycle arrest in human MCF7 cells assessed as accumulation at G2/M phase at 0.125 uM after 48 hrs by propidium iodide staining based flow cytometry (reference value: 13.05%). Format: functional. Summed up:
as §1

Each structure is given as a SMILES string. Activity calls are given as the source filed them. No cut-off for these calls is given here.

The values below come from ChEMBL document CHEMBL3997810, “A Novel Potent Anticancer Compound Optimized from a Natural Oridonin Scaffold Induces Apoptosis and Cell Cycle Arrest through the Mitochondrial Pathway” (J Med Chem, 2017).

In the case of `C=C1C(=O)[C@]23[C@H](OC(=O)/C=C/c4ccccc4)[C@H]1CC[C@H]2[C@]12C=CCC(C)(C)[C@H]1[C@H](O)[C@]3(O)OC2`, the outcome with MCF7 [1] was Active. The Activity entry is “Non-Toxic” in the series on Mus musculus; 10.78% with Bel-7402; 8.29% in the series on MCF7 [2]; 13.3% in the series on MCF7 [3]; 24.23% with MCF7 [4]; 54.3% in the series with MCF7 [5]. Moreover, the Activity is 43.87% in the series with MCF7 [6]; 33.93% in the series with MCF7 [8]; 84.9% with MCF7 [9]; 19.6% in the series with MCF7 [10]; “Dose-dependent effect” in the series on MCF7 [11]; 31.9% with MCF7 [12]. Also, the Activity with MCF7 [13] was found to be 49.27%; with MCF7 [14] it was 16.83%. The same compound yielded an IC50 in series [7] of 4.73 µM.

Usually IC50 stands for the concentration that gives 50% inhibition.
